Article PMC2213384 (The Journal of Experimental Medicine, 1998)
Read-outs that look alike come from different tables or passages of the source. Marks after values point to notes of the source that are not given here. Blank lines part the entries; values can stand above or below the molecule they belong to.

Tests used:
Qa-1^b [1] = format: binding, mouse; conditions: for Binding of poly-Gly peptides to Qa-1^b (in words): Table 2 in words, 20 μM; for Blocking of / binding to Qa-1^b at 20 μM (in words): 20 μM competitor
sM3 = test: SPR direct binding of sM3 to immobilized QdmC5; conditions: Fig. 1 B; 0.5 μM sM3, 20 μl at 1 μl/min
sCD1 = test: SPR direct binding of sCD1 to immobilized QdmC5; conditions: data not shown
Qa-1^b [2] = conditions: previous finding; ref [6]; cited from earlier work
[3] = Solubility of peptides in running buffer / aqueous solvents; format: physicochemical
Method in brief: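 Solubility was judged for peptides used as competitors in SPR on a Biacore 2000 at 25°C. The running buffer was Hepes-buffered saline, or 2% DMSO in HBS for the hydrophobic leader peptides. Competitors were at 20 μM (poly-Gly series titrated up to 20 μM), co-injected with 0.5 μM soluble Qa-1b at 1 μl/min for 20 min over immobilized QdmC5.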

[4] = target: QdmC5 peptide (…) (mouse); test: SPR
[5] = target: QdmC5 peptide (…) (mouse); test: SPR; remark: listed apart in the source
[6] = target: QdmC5 peptide (…) (mouse); test: SPR; remark: listed apart in the source
[7] = target: QdmC5 peptide (…) (mouse); test: SPR; remark: listed apart in the source
[8] = target: soluble Qa-1^b/β2-microglobulin dimer (mouse (C57BL/6) | murine) (UniProt P06339); test: SPR

Blocking of Qa-1^b binding / binding ability over the titration (in words) (Qa-1^b [1]; Fig. 1 D, 0.5 μM sQa-1^b, competitor 200 nM to 20 μM, 1 μl/min for 20 min): completely blocked binding | Binding to Qa-1^b in 2% DMSO (in words) (Qa-1^b [1]; Fig. 3 B, running buffer 2% DMSO in HBS): bind Qa-1^b
Molecule: AMAPRTLLL [Qdm, reference compound]
Affinity of binding to Qa-1^b (in words) (Qa-1^b [2]): very high affinity

Binding of poly-Gly peptides to Qa-1^b (in words) (Qa-1^b [1]): very little binding
Molecule: GMGGGGGLL

Binding of poly-Gly peptides to Qa-1^b (in words) (Qa-1^b [1]): very little binding
Molecule: GMGGGGLGL

Blocked binding of sQa-1^b to immobilized QdmC5 peptide (Qa-1^b [1]; highest concentration tested (20 μM)): > 50% | Blocking activity at 200 nM (in words) (Qa-1^b [1]; titration, 200 nM): none | Blocking activity at 2 μM (in words) (Qa-1^b [1]; titration, 2 μM): relatively little blocking activity
Molecule: GMGGGGLLL

Solubility in 2% DMSO in HBS ([3]; 2% DMSO in HBS (SPR running buffer)): remained soluble | Solubility in aqueous solvents ([3]; aqueous solvents): not soluble in aqueous solvents
Molecule: VMSPTVLLL

Further lines, the molecule ahead of its results:

Molecule: 10-mer: Qdm extended by adding a leucine at position 10 (AMAPRTLLLL)
Binding at 200 nM (in words) (Qa-1^b [1]; Fig. 1 D, 0.5 μM sQa-1^b, competitor 200 nM): almost no binding | Binding relative to the Qdm nonamer at 20 and 2 μM (in words) (Qa-1^b [1]; Fig. 1 D, 0.5 μM sQa-1^b, competitor 20 and 2 μM): decreased binding relative to the nonamer

Molecule: AMAPCTLLL [QdmC5]
Binding of soluble protein to immobilized peptide (in words) (sM3): failed to bind | Binding of soluble protein to immobilized peptide (in words) (sCD1): failed to bind

Molecule: MAPRTLLLL
Blocking of / binding to Qa-1^b at 20 μM (in words) (Qa-1^b [1]; Fig. 1 D, 0.5 μM sQa-1^b): failed to bind

Molecule: MGAMAPRTL
Blocking of / binding to Qa-1^b at 20 μM (in words) (Qa-1^b [1]; Fig. 1 D, 0.5 μM sQa-1^b): failed to bind

Molecule: soluble Qa-1^b/β2-microglobulin dimer (from UniProt P06339 21-357; P01887 21-119) (complex)
RU, binding in the absence of peptide [4]: 230 RU | RU, binding in the absence of peptide [5]: 263 RU | RU, binding in the absence of peptide [6]: 345 RU | RU, binding in the absence of peptide [7]: 276 RU

B1: Qdm peptide (…) (peptide)
peptide: AMAPRTLLL
RU of sQa-1^b left on immobilised QdmC5 with 20 μM Qdm [8]: 25 RU
